According to PubChem BioAssay AID2648 (Johns Hopkins Ion Channel Center, 2010):
In all, about 310,000 compounds went through this assay and about 1,100 (0.35%) were called active.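 Rule for the calls: active = fluorescence ratio B-score, a plate-corrected score, at least three library SD, with initial intensity B-score within 5 SD; inactive = the rest.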 The full list was thinned out, with actives kept by preference.

These compounds were tested against Potassium voltage-gated channel subfamily KQT member 1 (Homo sapiens) (UniProt P51787) (assay: human KCNQ1 current enhancers – cell-based, thallium flux, high-throughput, primary screen (AID 2648)). Conditions: CHO-K1 KCNQ1, thallium flux FluxOR fluorescence, at 10 µM; active compounds read high.
Procedure, shortened: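 Medium – assay buffer, equal DMSO in all wells · Material – CHO-K1 cell line with stable KCNQ1 potassium channel expression · Signal – kinetic FluxOR thallium fluorescence, 10-s 1-Hz baseline, 110-s post-stimulus read · Compound – single concentration per compound, DMSO matched to controls · Schedule – 37 °C overnight plating, 90-min dark dye load, 20-min compound pretreatment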

Potassium voltage-gated channel subfamily KQT member 1 (Homo sapiens), sequence (P51787 whole entry, looked up): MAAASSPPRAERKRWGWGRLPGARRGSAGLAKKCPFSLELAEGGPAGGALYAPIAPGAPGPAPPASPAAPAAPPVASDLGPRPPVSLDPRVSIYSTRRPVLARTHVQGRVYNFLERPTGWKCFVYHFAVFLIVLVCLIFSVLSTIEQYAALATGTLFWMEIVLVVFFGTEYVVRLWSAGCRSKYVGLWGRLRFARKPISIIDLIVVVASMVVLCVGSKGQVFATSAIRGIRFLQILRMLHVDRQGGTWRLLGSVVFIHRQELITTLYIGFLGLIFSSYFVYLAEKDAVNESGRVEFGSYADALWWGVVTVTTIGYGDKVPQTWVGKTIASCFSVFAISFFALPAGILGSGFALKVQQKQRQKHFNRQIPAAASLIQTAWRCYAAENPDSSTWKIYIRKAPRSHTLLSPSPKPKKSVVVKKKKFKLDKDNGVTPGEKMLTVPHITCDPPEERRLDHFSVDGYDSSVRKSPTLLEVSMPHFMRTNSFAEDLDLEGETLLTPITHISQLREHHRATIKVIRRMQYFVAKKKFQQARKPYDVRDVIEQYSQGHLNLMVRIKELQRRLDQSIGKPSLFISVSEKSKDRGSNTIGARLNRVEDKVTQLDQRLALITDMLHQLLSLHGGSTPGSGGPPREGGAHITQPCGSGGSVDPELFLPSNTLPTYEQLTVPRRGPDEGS

B-score, inactive:
O=C(CSc1nccc(=O)[nH]1)Nc1ccc(N2CCOCC2)c(Cl)c1, O=C(NNC(=S)NC1CCCCC1)c1ccccc1Cl, CCc1ccc(NC(=O)COC(=O)c2cccs2)cc1, CC(=O)C12CC(C)=C(C)CC1CC1C3CCC4=CC(=O)CCC4(C)C3CCC12C (stereo not drawn), CCc1nccn1CCC(=O)N1CCCC(N2CCN(c3ccccc3F)CC2)C1 (stereo not drawn), Cc1cccc(NC(=S)NCCN(C2CCCCC2)C2CCCC2)c1, Cc1nn(C)c(C(=O)NNC(=S)NC2CCCCC2)c1Cl, Cc1nnc(Nc2ccccc2F)s1, CCCCn1c(N)c(N(CCC(C)C)C(=O)CC2OC(=O)c3ccccc32)c(=O)[nH]c1=O (stereo not drawn), CCCc1ccc(OCCNC(=O)c2ccco2)cc1, COCCNC(=O)CSc1nc2sccc2c(=O)n1-c1ccccc1, OC(CNC1CCCC1)COc1ccc(F)cc1 (stereo not drawn), COP1(=O)C[C@@H](O)[C@@H](O)[C@@H](COCc2ccccc2)O1 (stereo partly drawn), O=[N+]([O-])c1ccccc1S(=O)(=O)Nc1cccc2cccnc12, Cc1cccn2cc(-c3cccc(S(=O)(=O)N4CCCCC4)c3)nc12, Cc1ccc(C)c(NC(=O)C(OC(=O)c2ccc(C)s2)c2ccccc2)c1 (stereo not drawn), CC(=O)Nc1sc2c(c1C(c1cccc(F)c1)N1CCN(CCO)CC1)CCCC2 (stereo not drawn), O=C1N[C@@H](Cc2ccccc2)C(=O)N2[C@H]1C[C@]1(Br)c3ccccc3N(S(=O)(=O)c3ccccc3)[C@H]21, Cc1c(N=Nc2ccc(N(C)C)cc2)c(=O)n(-c2ccccc2)n1C, COC(=O)C1=C(C(=O)OC)[C@@H]2N(C)c3ccccc3[C@@]23C[C@@H](C(=O)OC)N(C(=O)c2ccco2)C3=N1, CC(C)Cc1nc(Nc2ccc(S(=O)(=O)N3CCCC3)cc2)c2nnn(Cc3ccccc3)c2n1, CC(C)COC(=O)C1C2C=CC3(CN(C(C)c4ccc(Br)cc4)C(=O)C13)O2 (stereo not drawn), CCCc1noc2c1/C(=N\O)CCC2, Cc1cccc(C(=O)N2CCN(S(=O)(=O)N3CCCCC3)CC2)c1, CCOc1ccc(N(CC)S(=O)(=O)c2cccc3nsnc23)cc1, O=C(N/N=C/c1cccnc1)c1cc2ccccc2cc1O, CC(C)NC(=O)C(c1ccc(F)cc1)N(C(=O)CCC(=O)Nc1ccccn1)c1ccccc1F (stereo not drawn), CC1(C)C2CC[C@]3(C)C(CC=C4[C@@H]5C[C@@](C)(CO)CC[C@]5(C(=O)O)CC[C@]43C)[C@@]2(C)CC[C@@H]1O (stereo partly drawn), Nc1ccc(N=Nc2ccccc2Cl)c(N)n1, CCc1[nH]nc(C(=O)N2CCCC(CNS(=O)(=O)c3cccs3)C2)c1C (stereo not drawn), [O-][n+]1c2c(nn1-c1ccc(Cl)c(Cl)c1)-c1nonc1CC2, O=c1/c(=C/c2ccc(CNS(=O)(=O)c3ccccc3)o2)sc2n1CCN=2, O=C(c1ccc(F)cc1)c1cn(Cc2ccc(F)cc2)c2cc3c(cc2c1=O)OCCO3, CCc1cc2c(=O)c(-c3ccon3)c(N)oc2cc1OC, O=c1c2ccccc2[nH]c(=S)n1CCN1CCC(=C(c2ccc(F)cc2)c2ccc(F)cc2)CC1, NNc1nc2c(Cl)cccc2s1, Cc1ccc(CNC(=O)CCC(=O)N2CC(C)Sc3ccccc32)cc1 (stereo not drawn), COc1ccc(N(CC(=O)NCc2ccc(F)cc2)C(=O)CCC(=O)Nc2nccs2)cc1, Cc1ccc(S(=O)(=O)N(C)C)cc1NC(=O)COC(=O)/C=C/c1cccs1, Oc1ccc(Br)cc1C=Nc1ccc2[nH]ncc2c1, COCC(=O)N1CCc2ccc(NC(=O)c3ccccc3Cl)cc2C1, C/C(Cl)=C\Cn1c(Nc2cccc(C)c2)nc2c1c(=O)n(C)c(=O)n2C, CC(C)C(=O)Nc1ccc(C(=O)NNC(=O)c2cccs2)cc1, CC1CCN(S(=O)(=O)c2ccc(NC(=O)C3CC(=O)N(c4ccccc4)C3)cc2)CC1 (stereo not drawn), Cc1ccc(NC2CCCN(C(=O)CCC3(C)CC3)C2)cc1C (stereo not drawn), COC(=O)c1sccc1NS(=O)(=O)c1ccc(F)cc1F, Cc1sc2ncnc(N3CCC(C(=O)Nc4nc5ccc(Cl)cc5s4)CC3)c2c1C, O=C(COc1cc2oc(=O)c3c(c2cc1Cl)CCC3)NCCCN1CCOCC1, O=C(CNS(=O)(=O)c1ccc(Br)s1)NCc1ccc2c(c1)OCO2, COCCNC(=O)CN1C(=O)CSc2ncccc21, Cc1c(C(=O)NC(C)C2CC3CCC2C3)cccc1[N+](=O)[O-] (stereo not drawn), COc1ccc(C(=O)n2nc(-c3ccc(C)cc3)nc2N)cc1OC, Cc1ccc(/C=N/NC(=O)CSc2ccccn2)o1, Nc1ncnc(Nc2cccc(Cl)c2Cl)n1, FC(F)(F)Oc1ccc(NC(=S)NCc2ccccc2)cc1

B-score, active:
CCCC(=O)n1nc(-c2ccccc2)nc1N 20, COc1cccc(NC(=S)NC(=O)c2c(Cl)c(C)nn2C)c1 8, Cc1ccc(/C=N/NC(=O)c2cc3ccccc3cc2O)o1 41, Cc1cccc(NC(=S)NC(=O)c2ccc(Br)o2)c1 25, S=c1[nH]c2ccccc2c2ccccc12 7, CCN(CC)S(=O)(=O)c1ccc(NC(=O)c2cccnc2Cl)c(NC(=O)c2cccnc2Cl)c1 13, O=C(NC(=S)NC1CCCCC1)c1ccc(Cl)cc1 9, CC1(C)CC[C@]2(C(=O)O)CC[C@]3(C)C(=CCC4[C@@]5(C)CC[C@H](O)C(C)(C)C5[C@H](O)C[C@]43C)[C@@H]2C1 (stereo partly drawn) 10, COc1cccc2sc(NNC(=O)c3nc4ccccc4s3)nc12 28, CS(=O)(=O)c1sc(C(=O)NC(=S)Nc2ccc(OC(F)(F)F)cc2)c2c1C=CCC2 11, CN(C)c1nc(=Nc2cccc(Cl)c2)ss1 12, COc1ccc(-n2cc(-c3ccccc3)c3c(=S)nc[nH]c32)cc1 8, Fc1cc(F)c2nc(Nc3nc4c(F)cccc4s3)sc2c1 37
